Measured values: ChEMBL document CHEMBL1124226, “Benzothiopyranoindazoles, a new class of chromophore modified anthracenedione anticancer agents. Synthesis and activity against murine leukemias” (J Med Chem, 1988)

Legend:
P388 [1] = assay: In vivo for the optimal dose for activity against P388 leukemia per injection; type: functional, Mus musculus
In short: (§1)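 P388 leukemia in mice, drug given ip on days 1-5 (Q01D×5, IP/IP, NCI testing protocol). Optimum response taken over doses, expressed as mg/kg per injection. Read-outs are %T/C survival and net log cell kill (Schabel method). Cured mice are included in the %T/C and net kill calculations.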

L1210 [2] = assay: In vitro for its inhibitory activity against murine L1210 leukemia; type: functional, cell-based; settings: Mus musculus
Mus musculus [3] = species: Mus musculus; assay: % T/C survival against murine B-16 melanoma (day 60 surv); type: functional
In short: (§2)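 Murine B-16 melanoma in vivo. Optimal dose given as mg/kg per injection. Response is % T/C survival, with day-60 survivors reported as number per group (of 10 or 6).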

Mus musculus [4] = assay: The compound was evaluated in vivo for the optimal dose for activity against of B-16 leukemia per injection; type: functional; settings: in the assay text read “B-16 melanoma” for “B-16 leukemia”; in short: as §2
P388 leukemia (mouse) = assay: Net log value for P388 leukemia cell kill in mice was determined
L1210 [5] = assay: In vitro for its inhibitory activity against murine L1210 leukemia; Inactive; type: functional, cell-based, Mus musculus
P388 [6] = assay: Percentage T/C survival (treated vs control) against P388 leukemia (day 30 surv); type: functional, Mus musculus; in short: as §1
Mus musculus [7] = assay: The compound was evaluated in vivo for the optimal dose for activity against murine B-16 melanoma; type: functional; in short: as §2

| Structure (SMILES) | IC50 (L1210 [2]) | IC50 (L1210 [5]) | Dose (P388 [1]) | T/C (Mus musculus [3]) | Dose (Mus musculus [4]) | Net log cell kill (P388 leukemia (mouse)) | T/C (P388 [6]) | Dose (Mus musculus [7]) |
| --- | --- | --- | --- | --- | --- | --- | --- | --- |
| CCN(CC)CCn1nc2c3c(c(NCCN4C(=O)c5ccccc5C4=O)ccc31)Sc1c(OC)cccc1-2 | – | Not Active | 12.5 mg/kg | – | – | -1.5 | 107% | – |
| Br.Nc1ccc2c3c(nn2CCNCCO)-c2cc(O)ccc2Sc13 | 23 nM | – | 3.1 mg/kg | – | – | 4.2 | 192% | – |
| CN(C)CCn1nc2c3c(c(N)ccc31)Sc1ccccc1-2.Cl.O | 63 nM | – | 12.5 mg/kg | – | – | 1.8 | 165% | – |
| CC(=O)NCCn1nc2c3c(c(NCCN4CCOC4=O)ccc31)Sc1ccccc1-2 | – | Not Active | 12.5 mg/kg | – | – | -1.6 | 100% | – |
| O=C1OCCN1CCNc1ccc2c3c(nn2CCNCCO)-c2ccccc2Sc13 | 540 nM | – | – | – | – | – | – | – |
| CCN(CC)CCn1nc2c3c(c(N)ccc31)Sc1cc(O)ccc1-2 | 190 nM | – | – | – | – | – | – | – |
| CCN(CC)CCn1nc2c3c(c(NC(=O)CN)ccc31)Sc1cc(O)ccc1-2.Cl.O | 140 nM | – | 100 mg/kg | – | – | – | 195% | – |
| CCN(CC)CCn1nc2c3c(c(N)ccc31)Sc1ccc(O)cc1-2.Cl.O | 11 nM | – | 6.3 mg/kg | 264% | – | > 6.7 | – | 1.8 mg/kg |
| CCN(CC)CCn1nc2c3c(c(Cl)ccc31)[S+]([O-])c1ccccc1-2 (stereo not given) | – | Not Active | – | – | – | – | – | – |
| CCN(CC)CCn1nc2c3c(c(N)ccc31)Sc1cccc(O)c1-2 | 61 nM | – | – | – | – | – | – | – |
| CCN(CC)CCn1nc2c3c(c(Cl)ccc31)S(=O)(=O)c1ccccc1-2 | 2200 nM | – | – | – | – | – | – | – |
| CCN(CC)CCn1nc2c3c(c(N)ccc31)Sc1cc(OC)ccc1-2.Cl.O | – | Not Active | – | – | – | – | – | – |
| CC(=O)OCCN(CCn1nc2c3c(c(N)ccc31)Sc1ccccc1-2)C(C)=O.Cl | – | Not Active | 400 mg/kg | – | – | -1.3 | 117% | – |
| CC(=O)NCCn1nc2c3c(c(N)ccc31)Sc1ccccc1-2.Cl | – | Not Active | 100 mg/kg | – | – | -1.7 | 100% | – |
| CCN(CC)CCn1nc2c3c(c(NCCNC(=O)OC(C)(C)C)ccc31)Sc1cccc(OC)c1-2 | – | Not Active | – | – | – | – | – | – |
| Br.CCN(CC)CCn1nc2c3c(c(NCCNCCO)ccc31)Sc1c(O)ccc(O)c1-2 | – | Not Active | 50 mg/kg | – | – | 0.1 | – | – |
| Cl.NCCn1nc2c3c(c(N)ccc31)Sc1ccccc1-2 | 100 nM | – | 12.5 mg/kg | – | – | 3.1 | 181% | – |
| CCN(CC)CCn1nc2c3c(c(N)ccc31)Sc1c(OC)cccc1-2.Cl | – | Not Active | 25 mg/kg | – | – | -1.5 | 109% | – |
| O=S1(=O)c2ccccc2-c2nn(CCNCCO)c3ccc(Cl)c1c23 | 920 nM | – | – | – | – | – | – | – |
| CCN(CC)CCn1nc2c3c(c(NC(=O)CNC(=O)OC(C)(C)C)ccc31)Sc1cc(OC)ccc1-2 | – | Not Active | – | – | – | – | – | – |
| Cl.O.O=S1(=O)c2ccccc2-c2nn(CCNCCO)c3ccc(NCCNCCO)c1c23 | – | Not Active | 200 mg/kg | – | – | 2.5 | 168% | – |
| O=C1c2c(O)ccc(O)c2C(=O)c2c(NCCNCCO)ccc(NCCNCCO)c21 [MITOXANTRONE] | – | – | 1.25 mg/kg | 265% | – | – | 291% | 0.6 mg/kg |
| Cl.Nc1ccc2c3c(nn2CCNCCO)-c2ccccc2Sc13.O | – | – | 25 mg/kg | 259% | – | 4.3 | 188% | 25 mg/kg |
| CN(C)CCCn1nc2c3c(c(N)ccc31)Sc1ccccc1-2.Cl.O | 2000 nM | – | 100 mg/kg | – | – | 4 | 197% | – |
| COc1cccc2c1C(=O)c1c(O)c3c(c(O)c1C2=O)C[C@@](O)(C(=O)CO)C[C@@H]3O[C@H]1C[C@H](N)[C@H](O)[C@H](C)O1 [DOXORUBICIN] | – | – | 2 mg/kg | 434% | – | – | 232% | 1 mg/kg |
| CCN(CC)CCn1nc2c3c(c(N)ccc31)Sc1cccc(OC)c1-2 | 2000 nM | – | – | – | – | – | – | – |

Second part, led by results:

| IC50 (L1210 [2]) | IC50 (L1210 [5]) | Structure (SMILES) | Dose (P388 [1]) | T/C (Mus musculus [3]) | Dose (Mus musculus [4]) | Net log cell kill (P388 leukemia (mouse)) | T/C (P388 [6]) | Dose (Mus musculus [7]) |
| --- | --- | --- | --- | --- | --- | --- | --- | --- |
| 30 nM | – | Br.CCN(CC)CCn1nc2c3c(c(NCCN)ccc31)Sc1ccccc1-2 | 12.5 mg/kg | 159% | 6.3 mg/kg | > 6.6 | – | – |
| 15 nM | – | CCN(CC)CCn1nc2c3c(c(NC(=O)CN)ccc31)Sc1ccccc1-2.Cl.O | 20 mg/kg | – | – | 2.4 | 184% | – |
| 260 nM | – | CCN(CC)CCn1nc2c3c(c(NCCCN)ccc31)Sc1ccccc1-2.Cl.O | 50 mg/kg | – | – | > 6.6 | 262% | – |
| 28 nM | – | CCN(CC)CCn1nc2c3c(c(NCCNCCO)ccc31)Sc1ccccc1-2.Cl.O | 12.5 mg/kg | 273% | – | > 6.8 | 280% | 12 mg/kg |
| – | Not Active | CCN(CC)CCn1nc2c3c(c(NCCN)ccc31)Sc1cc(OC)ccc1-2.Cl.O | 25 mg/kg | – | – | -0.4 | 133% | – |
| 71 nM | – | CCN(CC)CCn1nc2c3c(c(NCCN)ccc31)Sc1cc(O)ccc1-2.Cl.O | 6.3 mg/kg | 281% | – | – | 280% | 7.5 mg/kg |
| 27 nM | – | CN(C)CCCn1nc2c3c(c(NCCN)ccc31)Sc1ccccc1-2.Cl.O | 12.5 mg/kg | – | – | > 6.7 | – | – |
| 810 nM | – | CCN(CC)CCn1nc2c3c(c(NCCN4CCOC4=O)ccc31)Sc1ccccc1-2 | 100 mg/kg | – | – | 6 | – | – |
| – | Not Active | CCN(CC)CCn1nc2c3c(c(NCCN4CCOC4=O)ccc31)Sc1ccc(OC)cc1-2.Cl.O | 100 mg/kg | – | – | 6 | 220% | – |
| – | Not Active | CCN(CC)CCn1nc2c3c(c(NCCNC(=O)OC(C)(C)C)ccc31)Sc1cc(OC)ccc1-2 | 6.3 mg/kg | – | – | – | 93% | – |
| 4.3 nM | – | CCN(CC)CCn1nc2c3c(c(NCCN4CCOC4=O)ccc31)Sc1ccc(O)cc1-2.Cl.O | 12.5 mg/kg | – | – | – | – | – |
| 1500 nM | – | CCN(CC)CCn1nc2c3c(c(N)ccc31)Sc1ccc(OC)cc1-2.Cl | 50 mg/kg | – | – | 1.4 | – | – |
| 4.8 nM | – | CCN(CC)CCn1nc2c3c(c(NCCNCCO)ccc31)Sc1ccc(O)cc1-2.Cl.O | 1.5 mg/kg | 183% | – | 4.5 | 200% | 1.5 mg/kg |
| 15 nM | – | CN(C)CCn1nc2c3c(c(NCCN)ccc31)Sc1ccccc1-2.Cl.O | 12.5 mg/kg | – | – | > 6.7 | 270% | – |
| 2.6 nM | – | CCN(CC)CCn1nc2c3c(c(NCCN)ccc31)Sc1ccc(O)cc1-2.Cl.O | 0.8 mg/kg | – | – | – | 186% | – |
| 50 nM | – | CCN(CC)CCNc1ccc2c3c(nn2CCN(CC)CC)-c2ccccc2Sc13.Cl | 25 mg/kg | – | – | 1.6 | – | – |
| – | Not Active | CCN(CC)CCNc1ccc2c3c(nn2CCN(CC)CC)-c2ccccc2S(=O)(=O)c13 | 12.5 mg/kg | – | – | -1.6 | 101% | – |
| 100 nM | – | CCN(CC)CCn1nc2c3c(c(N)ccc31)Sc1ccccc1-2 | 25 mg/kg | 112% | – | 2.2 | – | 12 mg/kg |
| 240 nM | – | CCN(CC)CCNc1ccc2c3c(nn2CCNCCO)-c2ccccc2Sc13.Cl.O | 25 mg/kg | – | – | 0.5 | – | – |
| 48 nM | – | Br.CCN(CC)CCn1nc2c3c(c(NCCN)ccc31)Sc1cccc(O)c1-2 | 12.5 mg/kg | – | – | 2.8 | 177% | – |
| 1200 nM | – | CCN(CC)CCn1nc2c3c(c(NCCN)ccc31)S(=O)(=O)c1ccccc1-2.Cl.O | 100 mg/kg | – | – | 1.8 | 159% | – |
| 22 nM | – | Cl.NCCn1nc2c3c(c(NCCNCCO)ccc31)Sc1ccccc1-2 | 12.5 mg/kg | – | – | > 6.7 | 233% | – |
| – | Not Active | CCN(CC)CCn1nc2c3c(c(NCCN)ccc31)Sc1c(O)cccc1-2.Cl.O | 6.3 mg/kg | – | – | -0.9 | 122% | – |
| 210 nM | – | CCN(CC)CCn1nc2c3c(c(NCCN)ccc31)Sc1ccc(OC)cc1-2.Cl.O | 12.5 mg/kg | – | – | 3.9 | – | – |
| 200 nM | – | CCN(CC)CCn1nc2c3c(c(NCCNCCO)ccc31)Sc1ccc(OC)cc1-2.Cl | 25 mg/kg | – | – | 3.2 | – | – |
